Experimental findings from ChEMBL document CHEMBL4229410, “Facile construction of fused benzimidazole-isoquinolinones that induce cell-cycle arrest and apoptosis in colorectal cancer cells” (Bioorg Med Chem, 2018) are described below.

Where only a bound is given, the exact number is not on record here.

One experiment concerns SW-620. The experiment in a line: Growth inhibition of human SW620 cells by MTT assay. Format: functional. In short, it runs like this:
(§1)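 MTT viability assay: 3×10³ cells/well were pre-incubated for 24 h, then exposed to 0, 12.5, 25, 50, 100 or 200 μM for 12, 24, 48 or 72 h. MTT was added at 0.5 mg/mL final for 4 h, formazan dissolved in DMSO, and absorbance read at 570 nm. GI₅₀ was taken from growth-inhibition curves; mean ± SD of three independent experiments, each in sextuplicate.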
On the technique in general: Tetrazolium assays rely on reduction of a dye to a coloured formazan, in cell work by metabolically active cells.

Another experiment has as its system HT-29. The experiment in a line: Growth inhibition of human HT-29 cells by MTT assay. The class given is functional. In short, it runs like this:
as §1

Turning to `O=C(c1cccs1)N(c1c2ccccc2c(=O)n2c1[nH]c1ccccc12)C1CC1`, the figures for the GI50 with SW-620 and in the experiment on HT-29 were 47.6 µM and 51.3 µM, respectively.

`O=C(c1ccccc1)N(c1ccccc1)c1c2ccccc2c(=O)n2c1[nH]c1ccccc12`: the GI50 with SW-620 and with HT-29 was > 100 µM throughout.

Turning to `CC(C)CN(C(=O)c1ccccc1C(=O)O)c1c2ccccc2c(=O)n2c1[nH]c1ccccc12`, the 50% growth inhibitory concentration (GI50) (commonly the concentration giving 50% growth inhibition) with SW-620 amounted to 52.7 µM; in the experiment with HT-29, 59.8 µM.

For `CC(=O)N(c1ccccc1Br)c1c2ccccc2c(=O)n2c1[nH]c1ccccc12`, the GI50 in the experiment on SW-620 fell in the range of 46.9 to 100 µM; in the experiment on HT-29 it was 57.2 to 100 µM.

For the molecule `CC(C)CN(C(=O)c1cccs1)c1c2ccccc2c(=O)n2c1[nH]c1ccccc12`, the results for the GI50 in the experiment with SW-620 and in the experiment with HT-29 were 44.1 µM and 49.5 µM, respectively.

`O=C(c1ccco1)N(c1ccccc1Br)c1c2ccccc2c(=O)n2c1[nH]c1ccccc12`: the GI50 was 46 to 100 µM with SW-620 and 43.7 to 100 µM in the experiment on HT-29.

With `O=C(c1ccncc1)N(CCc1ccccc1)c1c2ccccc2c(=O)n2c1[nH]c1ccccc12`, the GI50 in the experiment on SW-620 is 48.9 µM; in the experiment on HT-29, 52.3 µM.

For the molecule `O=C(Nc1c2ccccc2c(=O)n2c1[nH]c1ccccc12)c1ccccc1`, the concentration for 50% growth inhibition (GI50) in the experiment on SW-620 and in the experiment on HT-29 was > 100 µM throughout.

As for `O=C(c1ccccc1)N(Cc1ccccc1)c1c2ccccc2c(=O)n2c1[nH]c1ccccc12`, the values for the GI50 in the experiment on SW-620 and in the experiment on HT-29 were 69.7 µM and 74.3 µM, respectively.

Take `CC(C)CN(C(=O)c1ccco1)c1c2ccccc2c(=O)n2c1[nH]c1ccccc12`: the GI50 amounted to 53.5 µM in the experiment with SW-620 and 52.8 µM in the experiment with HT-29.

Turning to `O=C(c1cccnc1)N(c1ccccc1Br)c1c2ccccc2c(=O)n2c1[nH]c1ccccc12`, the GI50 in the experiment with SW-620 worked out at 57.9 µM; with HT-29, 61.3 µM.
